The values that follow come from PMC7302971 (Bioorganic chemistry, 2020).

The target in one assay is T1, HDAC8 (Homo sapiens, UniProt Q9BY41).
T1 sequence (Q9BY41 1-377): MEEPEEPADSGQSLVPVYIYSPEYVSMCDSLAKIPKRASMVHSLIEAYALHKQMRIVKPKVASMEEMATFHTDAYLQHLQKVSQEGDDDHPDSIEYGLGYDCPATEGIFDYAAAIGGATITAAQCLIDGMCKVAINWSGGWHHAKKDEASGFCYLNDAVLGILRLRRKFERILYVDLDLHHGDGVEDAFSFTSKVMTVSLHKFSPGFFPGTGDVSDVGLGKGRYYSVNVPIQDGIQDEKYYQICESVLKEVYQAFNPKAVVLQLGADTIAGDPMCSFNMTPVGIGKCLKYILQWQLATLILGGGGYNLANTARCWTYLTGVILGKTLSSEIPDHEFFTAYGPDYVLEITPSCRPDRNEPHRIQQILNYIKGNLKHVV
The experiment in a line: HDAC enzyme activity assay. Type of assay: biochemical. The conditions noted are these: for remaining activity at 50 µM: read-out: Residual HDAC8 activity at 50 μM. In a few lines: (§1)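 HDAC4 and HDAC8 were in-house recombinant enzymes. Each was preincubated with inhibitor, either a single 50 μM screen or serial dilutions, for 60 min at 30 °C in Tris-HCl pH 8.0/KCl/Pluronic buffer. Substrate was 20 μM Boc-Lys(trifluoroacetyl)-AMC for 60 min at 30 °C, stopped with 1.7 μM SATFMK, and developed with trypsin. AMC fluorescence was read at 350/450 nm and reported as residual activity or as IC50 from a four-parameter logistic fit.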

The target in the next assay is HDAC4 (Homo sapiens, UniProt P56524). Description: HDAC enzyme activity assay. Type of assay: biochemical. To be noted: for remaining activity at 50 µM: read-out: Residual HDAC4 activity at 50 μM. In a few lines: as §1
The subject of the next assay is CEM leukemia cells. The experiment in a line: Differential Nuclear Staining. To be noted: Homo sapiens, 48 h. Type of assay: cell-based, human. In a few lines: (§2)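 Cells were seeded at 10,000/well and exposed to test compound for 48 h at 1% (v/v) final DMSO. The first screen used a single concentration with controls in quadruplicate. Dose-response used 0.5–100 μM in triplicate. Controls: DMSO vehicle, hydrogen peroxide (positive), untreated (negative). Hoechst 33342 plus PI were added 2 h before automated imaging, and colocalised signal was scored as dead. […] Two-tailed t-test versus DMSO.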

In a further assay the test system is K-562 leukemia cells. Description: Differential Nuclear Staining. Type of assay: cell-based, human. In outline:
as §2

The test system of the next assay is KCL-22 leukemia cells. Description: Differential Nuclear Staining. Type of assay: cell-based, human. In a few lines: as §2

Like-named read-outs stand apart in the source and are kept apart here.

Chain of HDAC4 (P56524 648-1057 limits assumed): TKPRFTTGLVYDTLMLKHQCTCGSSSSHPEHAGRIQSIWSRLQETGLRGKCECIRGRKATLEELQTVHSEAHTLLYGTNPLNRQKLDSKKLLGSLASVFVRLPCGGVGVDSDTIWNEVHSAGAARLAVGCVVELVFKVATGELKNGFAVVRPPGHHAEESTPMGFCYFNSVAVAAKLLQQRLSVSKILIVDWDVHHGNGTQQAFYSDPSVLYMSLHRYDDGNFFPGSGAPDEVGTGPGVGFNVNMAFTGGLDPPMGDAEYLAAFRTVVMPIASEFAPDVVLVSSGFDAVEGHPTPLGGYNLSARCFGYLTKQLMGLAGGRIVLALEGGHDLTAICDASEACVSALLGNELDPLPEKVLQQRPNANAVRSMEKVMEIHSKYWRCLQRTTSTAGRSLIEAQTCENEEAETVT

On to `O=C(CN1C(=O)SC(=Cc2ccccn2)C1=O)Nc1ccc(F)cc1` [Compound P11, 2-(2,4-dioxo-5-(pyridin-2-ylmethylene)thiazolidin-3-yl)-N-(4-fluorophenyl)acetamide], for which the IC50 against HDAC8 and against HDAC4 was over 50 µM throughout. For the same compound, the remaining activity at 50 µM at HDAC4 is 100%.
Regarding `O=C(CN1C(=O)SC(=Cc2ccccn2)C1=O)Nc1nccs1` [Compound P20, 2-(2,4-dioxo-5-(pyridin-2-ylmethylene)thiazolidin-3-yl)-N-(thiazol-2-yl)acetamide], at HDAC8, the IC50 – broadly, the point on the concentration scale where inhibition reaches its midpoint – was over 50 µM and the remaining activity at 50 µM stood at 92%. Also, on HDAC4, the IC50 is over 50 µM and the remaining activity at 50 µM was 100%.
Regarding `O=C(CN1C(=O)SC(=Cc2ccccn2)C1=O)Nc1ccc([N+](=O)[O-])cc1` [Compound P16, 2-(2,4-dioxo-5-(pyridin-2-ylmethylene)thiazolidin-3-yl)-N-(4-nitrophenyl)acetamide], the IC50 on HDAC8 and against HDAC4 was over 50 µM throughout. Further, the remaining activity at 50 µM at HDAC4 amounted to 100%.
For the compound `COc1ccc(NC(=O)CN2C(=O)SC(=Cc3ccccn3)C2=O)cc1` [Compound P14, 2-(2,4-dioxo-5-(pyridin-2-ylmethylene)thiazolidin-3-yl)-N-(4-methoxyphenyl)acetamide], on HDAC8, the IC50 was over 50 µM and the remaining activity at 50 µM is 67%. Besides, on HDAC4, the IC50 was over 50 µM and the remaining activity at 50 µM was 100%.
Regarding `O=C(CN1C(=O)SC(=Cc2ccccn2)C1=O)Nc1ccccc1F` [Compound P2, 2-(2,4-dioxo-5-(pyridin-2-ylmethylene)thiazolidin-3-yl)-N-(2-fluorophenyl)acetamide], on HDAC8, the IC50 was over 50 µM and the remaining activity at 50 µM turned out to be 92%. At HDAC4, the IC50 is over 50 µM and the remaining activity at 50 µM was found to be 100%.
As to `O=C(CN1C(=O)SC(=Cc2ccccn2)C1=O)Nc1ccc(Cl)c(Cl)c1` [Compound P8, N-(3,4-dichlorophenyl)-2-(2,4-dioxo-5-(pyridin-2-ylmethylene)thiazolidin-3-yl)acetamide], the CC50 (commonly the concentration giving 50% cytotoxicity) with CEM leukemia cells was found to be 36.9 ± 1.11 µM. In addition, the IC50 against HDAC8 and on HDAC4 was over 50 µM in each case. Further, the remaining activity at 50 µM on HDAC8 turned out to be 82%; on HDAC4, 100%. Also, the “cell death at 100 μM” value in the assay with K-562 leukemia cells (K562, DNS assay, 48 h, 100 μM) is given as 40.28% cell death at 100 μM; in the assay on KCL-22 leukemia cells (KCL22, DNS assay, 48 h, 100 μM) it was 29.22% cell death at 100 μM.
For the compound `COc1cccc(NC(=O)CN2C(=O)SC(=Cc3ccccn3)C2=O)c1` [Compound P24, 2-(2,4-dioxo-5-(pyridin-2-ylmethylene)thiazolidin-3-yl)-N-(3-methoxyphenyl)acetamide], at HDAC8, the IC50 was over 50 µM and the remaining activity at 50 µM stood at 68%. In addition, on HDAC4, the half-maximal inhibitory concentration (IC50) is over 50 µM and the remaining activity at 50 µM worked out at 100%.
In the case of `Cc1ccc(NC(=O)CN2C(=O)SC(=Cc3ccccn3)C2=O)cc1Cl` [Compound P17, N-(3-chloro-4-methylphenyl)-2-(2,4-dioxo-5-(pyridin-2-ylmethylene)thiazolidin-3-yl)acetamide], at HDAC8, the IC50 was over 50 µM and the remaining activity at 50 µM worked out at 88%. For the same compound, on HDAC4, the IC50 is over 50 µM and the remaining activity at 50 µM was determined as 100%.
On to `O=C(CN1C(=O)SC(=Cc2ccccn2)C1=O)Nc1ccc(Cl)cc1C(F)(F)F` [Compound P7, N-(4-chloro-2-(trifluoromethyl)phenyl)-2-(2,4-dioxo-5-(pyridin-2-ylmethylene)thiazolidin-3-yl)acetamide], for which, on HDAC8, the IC50 is over 50 µM and the remaining activity at 50 µM stood at 61%. Also, at HDAC4, the IC50 is over 50 µM and the remaining activity at 50 µM worked out at 100%.
In the case of `O=C(CN1C(=O)SC(=Cc2ccccn2)C1=O)Nc1ccc(Br)cc1` [Compound P22, N-(4-bromophenyl)-2-(2,4-dioxo-5-(pyridin-2-ylmethylene)thiazolidin-3-yl)acetamide], at HDAC8, the IC50 was over 50 µM and the remaining activity at 50 µM was 64%. For the same compound, at HDAC4, the IC50 is over 50 µM and the remaining activity at 50 µM was 100%.
For `Cc1cnc(NC(=O)CN2C(=O)SC(=Cc3ccccn3)C2=O)s1` [Compound P21, 2-(2,4-dioxo-5-(pyridin-2-ylmethylene)thiazolidin-3-yl)-N-(5-methylthiazol-2-yl)acetamide], on HDAC8, the IC50 was over 50 µM and the remaining activity at 50 µM turned out to be 54%. Also, at HDAC4, the IC50 is over 50 µM and the remaining activity at 50 µM stood at 100%.
For the compound “2-(2,4-dioxo-5-(pyridin-2-ylmethylene)thiazolidin-3-yl)-N-(4-methylisoxazol-3-yl)acetamide [Compound P18]”, the “Residual HDAC8 activity at 50 μM” value at HDAC8 (50 μM) is given as 99%. Also, the IC50 is over 50 µM at HDAC8 (read-out: HDAC8 IC50, triplicates, N=3) and over 50 µM on HDAC4 (read-out: HDAC4 IC50, triplicates, N=3). Moreover, at HDAC4 (50 μM), the “Residual HDAC4 activity at 50 μM” value is reported as 100%.
Consider `O=C(CN1C(=O)SC(=Cc2ccccn2)C1=O)Nc1ccccc1Oc1ccccc1` [Compound P13, 2-(2,4-dioxo-5-(pyridin-2-ylmethylene)thiazolidin-3-yl)-N-(2-phenoxyphenyl)acetamide], for which the IC50 against HDAC8 and against HDAC4 was over 50 µM in each case. Besides, the results for the remaining activity at 50 µM on HDAC8 and at HDAC4 were 91% and 100%, respectively.
`O=C(CN1C(=O)SC(=Cc2ccccn2)C1=O)Nc1ccc(Br)cc1F` [Compound P4, N-(4-bromo-2-fluorophenyl)-2-(2,4-dioxo-5-(pyridin-2-ylmethylene)thiazolidin-3-yl)acetamide]: at HDAC8, the IC50 was over 50 µM and the remaining activity at 50 µM amounted to 85%. For the same compound, on HDAC4, the IC50 was over 50 µM and the remaining activity at 50 µM is 100%.
In the case of `O=C(CN1C(=O)SC(=Cc2ccccn2)C1=O)Nc1ccccn1` [Compound P23, 2-(2,4-dioxo-5-(pyridin-2-ylmethylene)thiazolidin-3-yl)-N-(pyridin-2-yl)acetamide], on HDAC8, the IC50 was over 50 µM and the remaining activity at 50 µM was 54%. On HDAC4, the IC50 was over 50 µM and the remaining activity at 50 µM is 85%.
Turning to `O=C(CN1C(=O)SC(=Cc2ccccn2)C1=O)Nc1ccccc1` [Compound P1, 2-(2,4-dioxo-5-(pyridin-2-ylmethylene)thiazolidin-3-yl)-N-phenylacetamide], the IC50 on HDAC8 and at HDAC4 was over 50 µM throughout. Also, the values for the remaining activity at 50 µM at HDAC8 and on HDAC4 were 89% and 100%, respectively.
Take `O=C(CN1C(=O)SC(=Cc2ccccn2)C1=O)Nc1c(F)cc(Br)cc1F` [Compound P15, N-(4-bromo-2,6-difluorophenyl)-2-(2,4-dioxo-5-(pyridin-2-ylmethylene)thiazolidin-3-yl)acetamide]: at HDAC8, the IC50 was over 50 µM and the remaining activity at 50 µM stood at 94%. Further, on HDAC4, the IC50 is over 50 µM and the remaining activity at 50 µM is 100%.
Turning to `O=C(CN1C(=O)SC(=Cc2ccccn2)C1=O)Nc1cccc(F)c1` [Compound P3, 2-(2,4-dioxo-5-(pyridin-2-ylmethylene)thiazolidin-3-yl)-N-(3-fluorophenyl)acetamide], on HDAC8, the IC50 was over 50 µM and the remaining activity at 50 µM was determined as 53%. In addition, at HDAC4, the IC50 is over 50 µM and the remaining activity at 50 µM is 100%.
As for `O=C(CN1C(=O)SC(=Cc2ccccn2)C1=O)Nc1ccc(Br)c(Br)c1` [Compound P25, N-(3,4-dibromophenyl)-2-(2,4-dioxo-5-(pyridin-2-ylmethylene)thiazolidin-3-yl)acetamide], the cytotoxic concentration (CC50) in the assay on CEM leukemia cells amounted to 39 ± 1.69 µM; in the assay on K-562 leukemia cells (Homo sapiens, K562, 48 h), 65.6 ± 1.13 µM; in the assay on KCL-22 leukemia cells (Homo sapiens, KCL-22, 48 h) it was 82.2 ± 0.32 µM. Besides, the IC50 against HDAC8 and against HDAC4 was over 50 µM in each case. Moreover, the remaining activity at 50 µM at HDAC8 was 89%; on HDAC4, 86%.
Regarding `O=C(CN1C(=O)SC(=Cc2ccccn2)C1=O)Nc1cccc(C(F)(F)F)c1` [Compound P6, 2-(2,4-dioxo-5-(pyridin-2-ylmethylene)thiazolidin-3-yl)-N-(3-(trifluoromethyl)phenyl)acetamide], at HDAC8, the IC50 is over 50 µM and the remaining activity at 50 µM was 82%. On HDAC4, the IC50 is over 50 µM and the remaining activity at 50 µM turned out to be 100%.
